{"source": "ChEMBL document CHEMBL4680108", "about": "“Ancistrolikokine E, a 5,8'-Coupled Naphthylisoquinoline Alkaloid, Eliminates the Tolerance of Cancer Cells to Nutrition Starvation by Inhibition of the Akt/mTOR/Autophagy Signaling Pathway” (2018)", "test_system": "PANC-1", "test": "Anti-austerity activity against nutrient-deprived human PANC-1 cells assessed as cell death incubated for 24 hrs by WST-8 assay", "type": "functional", "summary_of_the_method": "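Human PANC-1 pancreatic cancer cells tested in parallel in nutrient-deprived medium (NDM) and in nutrient-rich DMEM. PC50 is the concentration that kills 50% of cells in NDM without toxicity in DMEM.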"}
{"smiles": "COc1cc(C[C@H]2C(=O)OC[C@@H]2Cc2ccc(OC)c(OC)c2)ccc1O", "note": "[ARCTIGENIN]", "values": [{"measurement": "PC50", "result": 0.83, "unit": "µM"}]}
